Screening results (PubChem BioAssay)
Tb MetRS inh: blocks T. brucei methionyl-tRNA synthetase activity | inhibition, % at 11.9 µM | purified T. brucei MetRS, ATP depletion, Kinase-Glo luminescence | AID 624268 | actives 0.4% (n = 360,000);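 active means inhibition above a per-plate cutoff of the control wells' mean inhibition plus 3 SD, cut at about 5.5% in these data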;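 further: 0% = DMSO wells median and 100% = median of wells with control inhibitor compound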
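Test system: purified T. brucei MetRS enzyme. Also added: ATP, methionine and E. coli bulk tRNA substrates. Compound: 11.9 µM single point. Schedule: 15 min enzyme-compound preincubation, 2 h reaction, 10 min detection, 25 °C. Signal: luciferase luminescence of residual ATP, Kinase-Glo. Evaluation: percent inhibition versus plate control medians. Controls: DMSO wells, low control.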
TPT1 inhibitor: C. albicans TPT1 enzyme inhibition. recombinant caTPT1, FP RNA substrate dephosphorylation. inhibition, % at 5 µM. actives 0.81% (n = 300,000). AID 1962;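 active means inhibition above the mean of all tested compounds plus 3 SD, set per screening campaign, cut at about 24% in these data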;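 further: plate controls were DMSO alone for no effect and ferristatin control at 100 nM for full effect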
CSN deneddyl inh: inhibitors of human CSN-mediated cullin deneddylation; Q92905; Purified CSN, SCF-Nedd8-OG deneddylation, fluorescence polarization; inhibition, % at 12.5 µM; actives 0.38% (n = 360,000);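 active means pattern-corrected inhibition above about 35%, with an unprinted fluorescence ratio check between 0.5 and 1.5, limit read from the data, passing the limit was not always enough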;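 further: 0% = enzyme with substrate and 100% = substrate without enzyme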
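Test system: Human Csn5 produced in HEK293T cells | Compound: 12.5 µM single point | Times: 90 min, room temperature | Signal: Fluorescence polarization readout | Read-out basis: % inhibition of substrate cleavage by Csn5 | Controls: no-enzyme wells high, enzyme-with-substrate wells low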
IDE cell activ: IDE (human) activation, cell-based | actives 0.073% (n = 340,000) | P14735 | activation, % at 5.96 µM | HEK cells, FAbeta-B cleavage, fluorescence polarization; 0% vehicle, 100% cell-free pure enzyme wells;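 active means activation above the mean of all tested compounds plus 3 SD, set per screening campaign, cut at about 17% in these data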
IDE cell inh: cellular human IDE inhibition. AID 434962. actives 0.41% (n = 320,000). HEK cells, FAbetaB cleavage, fluorescence polarization. P14735. inhibition, % at 5.59 µM;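 active means percent inhibition above the average of all tested compounds plus 3 SD, set per screening campaign, cut at about 16% in these data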;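 further: IDE supplied by intact live HEK cells; FP after avidin binding of uncleaved biotin substrate so inhibition keeps polarization high; 0% = DMSO wells and 100% = 60 µM reference IDE inhibitor Ii1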
HNF4A DNA FP: change in binding of human HNF4 alpha to DNA. activity change, % at 10 µM. HNF4a-FITC DNA binding, fluorescence polarization, 1 h. actives 0.3% (n = 360,000). AID 1224865. P41235; in the data active means activity change above about 30%, passing the limit was not always enough
Target sequence (P41235 whole entry, looked up): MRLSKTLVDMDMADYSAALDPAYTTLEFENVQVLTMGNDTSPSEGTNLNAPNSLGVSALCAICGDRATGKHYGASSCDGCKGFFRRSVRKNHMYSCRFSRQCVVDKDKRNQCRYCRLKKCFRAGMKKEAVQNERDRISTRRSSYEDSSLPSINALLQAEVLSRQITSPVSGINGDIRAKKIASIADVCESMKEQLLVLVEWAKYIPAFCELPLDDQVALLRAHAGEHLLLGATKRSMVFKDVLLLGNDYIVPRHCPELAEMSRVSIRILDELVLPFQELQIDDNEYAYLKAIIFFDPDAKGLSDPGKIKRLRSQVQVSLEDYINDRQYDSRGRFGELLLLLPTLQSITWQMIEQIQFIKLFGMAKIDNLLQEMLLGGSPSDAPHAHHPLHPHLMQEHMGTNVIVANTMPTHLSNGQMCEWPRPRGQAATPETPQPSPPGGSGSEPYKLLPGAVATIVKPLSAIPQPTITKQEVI
caTPT1 confirm: confirmation of Candida albicans TPT1 inhibitors. shares compounds with TPT1 inhibitor. recombinant caTPT1, fluorescence polarization, RNase T1 coupled. inhibition, % at 5 µM. actives 74% (n = 2,400). AID 2149;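 active means inhibition above the primary screen limit, the mean inhibition of all tested compounds plus 3 SD, cut at about 25% in these data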
RNase T1 counter: counter-screen for TPT1 inhibitors: inhibitors of Aspergillus oryzae RNase T1; shares compounds with TPT1 inhibitor; RNase T1 cleavage, fluorescence polarization, 1536-well; inhibition, % at 5 µM; actives 83% (n = 2,400);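 active means inhibition above the solvent-only control well mean plus 3 SD, limit set per screening run, cut at about 23% in these data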;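 further: plate controls were DMSO wells with enzyme for no effect and wells without RNase T1 for full effect; inhibitors block cleavage so intact labeled substrate keeps polarization high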
Target sequence (P00651 whole entry, looked up): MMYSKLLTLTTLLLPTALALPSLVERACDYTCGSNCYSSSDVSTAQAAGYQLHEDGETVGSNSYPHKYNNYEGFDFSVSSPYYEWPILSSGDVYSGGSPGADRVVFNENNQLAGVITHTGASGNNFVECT
IDE inh confirm: confirmation of human insulin-degrading enzyme inhibitors in cells; HEK cells, FAbetaB cleavage, fluorescence polarization; inhibition, % at 5.59 µM; actives 51% (n = 1,200); shares compounds with IDE cell inh;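 active means mean inhibition across triplicate wells above the cutoff set by the earlier primary insulin-degrading enzyme screen, cut at about 16% in these data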;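 further: 0% = DMSO wells and 100% = 60 µM reference IDE inhibitor Ii1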
HEK cytotox: counter-screen for IDE inhibitors: cytotoxicity in HEK cells; shares compounds with IDE cell inh; HEK293 cytotoxicity, ATP luminescence; inhibition, % at 5.59 µM; actives 28% (n = 1,200); in the data active means inhibition above about 22%;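 further: 0% = vehicle wells and 100% = reference cytotoxic drug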
CSN5 deneddyl: validation of inhibitors of human CSN-mediated cullin deneddylation. shares compounds with CSN deneddyl inh. Csn5 deneddylation of SCF-Nedd8OG, fluorescence polarization, 90 min. inhibition, % at 16.6 µM. actives 62% (n = 540); in the data active means inhibition above about 50%;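 further: 0% = DMSO with enzyme and 100% = no enzyme wells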
MMP2 cntr CSN: MMP-2 (human) inhibition, counter-screen for CSN hits | shares compounds with CSN deneddyl inh | recombinant MMP-2, FRET substrate fluorescence, 60 min | inhibition, % at 16.6 µM | actives 33% (n = 540) | AID 720655;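 active means corrected plate-normalized z-score of 5 or more, or -5 or less, or inhibition of 15% or more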;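 further: plate controls were DMSO wells with enzyme for no effect and buffer wells lacking MMP-2 for full effect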
Thrombin cntr: blocks bovine thrombin in a CSN deneddylation counter-screen; shares compounds with CSN deneddyl inh; bovine thrombin cleavage of Ub4-pepOG, fluorescence polarization; inhibition, % at 16.6 µM; actives 49% (n = 540); AID 720656;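 active means inhibition at or above a set limit, with a fluorescence interference ratio between 0.5 and a set maximum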
HNF4a DNA conf: change in binding of human HNF4 alpha to DNA, retest; activity change, % at 12.5 µM; shares compounds with HNF4A DNA FP; actives 99% (n = 210); HNF4A-FITC DNA binding, fluorescence polarization, 1 h; call rule not given here
Starred values were filed as active, the others as inactive. Compounds with a hit are over-represented: about 1.7% of the library has one in this group of screens.

How did O=C(O)Cn1cc(C=C2C(=O)NC(=O)NC2=O)c2ccccc21 do in these assays?
Tb MetRS inh: -2; TPT1 inhibitor: 5; CSN deneddyl inh: 7; IDE cell activ: -1; IDE cell inh: -5; HNF4A DNA FP: 1

What do the screens show for `Cc1ccc(/C=C2\C(=O)NC(=S)N(c3cccc(F)c3)C2=O)o1`?
Tb MetRS inh: 0; TPT1 inhibitor: 41*; CSN deneddyl inh: 45*; IDE cell activ: -5; IDE cell inh: 2; HNF4A DNA FP: 21; caTPT1 confirm: 46*; RNase T1 counter: 57*; CSN5 deneddyl: 65*; MMP2 cntr CSN: 35*; Thrombin cntr: 54*

What do the screens show for `CSc1ncc(/C=C2/C(=O)NC(=O)N(C)C2=O)cn1`?
Tb MetRS inh: 0; TPT1 inhibitor: 8; CSN deneddyl inh: -4; IDE cell activ: 3; IDE cell inh: -2; HNF4A DNA FP: 4

What do the screens show for `CN(C)CCCN=Cc1c(O)n(CCc2ccccc2)c(=O)[nH]c1=O`?
Tb MetRS inh: 0; TPT1 inhibitor: 72*; CSN deneddyl inh: 28; IDE cell activ: 5; IDE cell inh: -3; HNF4A DNA FP: 43*; caTPT1 confirm: 65*; RNase T1 counter: 82*; HNF4a DNA conf: 60*

What do the screens show for `Cc1ccc(N2C(=O)NC(=O)/C(=C\C=C\c3ccco3)C2=O)cc1C`?
Tb MetRS inh: 0; TPT1 inhibitor: 38*; CSN deneddyl inh: 69*; IDE cell activ: -11; IDE cell inh: 10; HNF4A DNA FP: 1; caTPT1 confirm: 51*; RNase T1 counter: 70*; CSN5 deneddyl: 68*; MMP2 cntr CSN: 6; Thrombin cntr: 12

What do the screens show for `O=C1NC(=O)N(c2cccc(F)c2)C(=O)/C1=C/c1ccc(N2CCOCC2)cc1`?
Tb MetRS inh: 0; TPT1 inhibitor: 8; CSN deneddyl inh: 9; IDE cell activ: -2; IDE cell inh: 4; HNF4A DNA FP: 0

What do the screens show for `Cc1ccc(N2C(=O)NC(=O)/C(=C/c3ccc(-c4ccc(C(=O)O)c(Cl)c4)o3)C2=O)cc1`?
Tb MetRS inh: 0; TPT1 inhibitor: 9; CSN deneddyl inh: 13; IDE cell activ: -3; IDE cell inh: 6; HNF4A DNA FP: -14

How did C=CCN1C(=O)/C(=C/c2ccc(Br)s2)C(=O)NC1=S do in these assays?
Tb MetRS inh: 0; TPT1 inhibitor: 28*; CSN deneddyl inh: 37*; IDE cell activ: -10; IDE cell inh: -3; HNF4A DNA FP: -6; caTPT1 confirm: 15; RNase T1 counter: 24*; CSN5 deneddyl: 81*; MMP2 cntr CSN: 13; Thrombin cntr: 3

What do the screens show for `COc1ccc(N=Cc2c(O)n(-c3ccc(C)cc3)c(=O)[nH]c2=O)cc1`?
Tb MetRS inh: 0; TPT1 inhibitor: -2; CSN deneddyl inh: -13; IDE cell inh: -5; HNF4A DNA FP: 0

What do the screens show for `CCN(CC)CCOC(=O)c1ccc(N=Cc2c(O)[nH]c(=O)[nH]c2=O)cc1`?
Tb MetRS inh: -1; TPT1 inhibitor: 60*; CSN deneddyl inh: 48*; IDE cell activ: 4; IDE cell inh: 3; HNF4A DNA FP: 60*; caTPT1 confirm: 70*; RNase T1 counter: 87*; HNF4a DNA conf: 99*

Results for C[C@H]1CC[C@H]2NCCN[C@H]2C1 ?
Tb MetRS inh: -1; TPT1 inhibitor: 3; CSN deneddyl inh: 7; IDE cell activ: 6; IDE cell inh: 3; HNF4A DNA FP: -13

What do the screens show for `O=C1NC(=O)N(Cc2ccco2)C(=O)/C1=C/C=C/c1ccco1`?
Tb MetRS inh: 0; TPT1 inhibitor: 35*; CSN deneddyl inh: 46*; IDE cell activ: -17; IDE cell inh: 1; HNF4A DNA FP: -31; caTPT1 confirm: 39*; RNase T1 counter: 54*; CSN5 deneddyl: 48; MMP2 cntr CSN: 26*; Thrombin cntr: 20*

How did OC(c1cccc(Cl)c1)(c1cccc(Cl)c1)C1CN2CCC1CC2 (centres undefined) do in these assays?
Tb MetRS inh: 1; TPT1 inhibitor: -1; CSN deneddyl inh: 4; IDE cell activ: 1; IDE cell inh: 3; HNF4A DNA FP: 1

Results for COc1ccc(N2C(=O)/C(=C/c3ccc(C)o3)C(=O)NC2=S)cc1 ?
Tb MetRS inh: 1; CSN deneddyl inh: 28; IDE cell activ: -2; HNF4A DNA FP: 15

Results for CCN(CC)c1ccc(N=Cc2c(O)n(Cc3ccco3)c(=O)[nH]c2=O)cc1 ?
Tb MetRS inh: 0; TPT1 inhibitor: 45*; CSN deneddyl inh: 62*; IDE cell activ: -9; IDE cell inh: 6; HNF4A DNA FP: 102; caTPT1 confirm: 64*; RNase T1 counter: 69*; MMP2 cntr CSN: -14; Thrombin cntr: 25*
